The source made the active and inactive calls. The calls are words filed in the database; no cut-off is given here.
What was measured:
HL-60 [1] = assay: Antiproliferative activity against human HL60 cells assessed as cell number at 5 uM incubated for 24 hrs by Coulter counting method; format: functional
Method in brief: (§1)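 HL-60 cells in RPMI with 10% heat-inactivated FCS, antibiotics and amphotericin, 37 °C, 5% CO2, seeded in 60 mm dishes. Compound added at 5, 15 or 25 µM for 24, 48 or 72 h. Absolute cell counts taken by Coulter counter and expressed as percentage of untreated control. Mean ± SD of at least three independent experiments; one-way ANOVA with Tukey test, p < 0.05.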

Nucleic Acid [2] = assay: Binding affinity to Escherichia coli pUC19 DNA assessed as reduction in DNA mobility to 5 to 80 uM by EMSA; format: nucleic-acid assay
Method in brief: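 Supercoiled pUC19 plasmid incubated with compound at 5, 20, 40, 60 or 80 µM. Native agarose gel electrophoresis run with no ethidium bromide in the gel; band mobility was then read.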

HL-60 [3] = assay: Cell cycle arrest in human HL60 cells assessed as accumulation at G2/M phase at 5 uM incubated for 24 hrs by flow cytometry (reference value: 19.62 +/- 0.96%); format: functional
HL-60 [4] = assay: Cell cycle arrest in human HL60 cells assessed as accumulation at S phase at 15 uM incubated for 72 hrs by flow cytometry (reference value: 40.30 +/- 3.15%); format: functional
HL-60 [5] = assay: Antiproliferative activity against human HL60 cells assessed as cell number at 5 uM incubated for 72 hrs by Coulter counting method; format: functional; method in brief: as §1
HL-60 [6] = assay: Cell cycle arrest in human HL60 cells assessed as accumulation at G1 phase at 25 uM incubated for 72 hrs by flow cytometry (reference value: 47.02 +/- 6.19%); format: functional
[7] = target: T1, DNA topoisomerase 1 (Homo sapiens) (UniProt P11387); assay: Inhibition of human topoisomerase 1 assessed as reduction in pBR322 DNA relaxation of relaxation at 5 uM by DNA unwinding assay
T1 sequence (whole entry): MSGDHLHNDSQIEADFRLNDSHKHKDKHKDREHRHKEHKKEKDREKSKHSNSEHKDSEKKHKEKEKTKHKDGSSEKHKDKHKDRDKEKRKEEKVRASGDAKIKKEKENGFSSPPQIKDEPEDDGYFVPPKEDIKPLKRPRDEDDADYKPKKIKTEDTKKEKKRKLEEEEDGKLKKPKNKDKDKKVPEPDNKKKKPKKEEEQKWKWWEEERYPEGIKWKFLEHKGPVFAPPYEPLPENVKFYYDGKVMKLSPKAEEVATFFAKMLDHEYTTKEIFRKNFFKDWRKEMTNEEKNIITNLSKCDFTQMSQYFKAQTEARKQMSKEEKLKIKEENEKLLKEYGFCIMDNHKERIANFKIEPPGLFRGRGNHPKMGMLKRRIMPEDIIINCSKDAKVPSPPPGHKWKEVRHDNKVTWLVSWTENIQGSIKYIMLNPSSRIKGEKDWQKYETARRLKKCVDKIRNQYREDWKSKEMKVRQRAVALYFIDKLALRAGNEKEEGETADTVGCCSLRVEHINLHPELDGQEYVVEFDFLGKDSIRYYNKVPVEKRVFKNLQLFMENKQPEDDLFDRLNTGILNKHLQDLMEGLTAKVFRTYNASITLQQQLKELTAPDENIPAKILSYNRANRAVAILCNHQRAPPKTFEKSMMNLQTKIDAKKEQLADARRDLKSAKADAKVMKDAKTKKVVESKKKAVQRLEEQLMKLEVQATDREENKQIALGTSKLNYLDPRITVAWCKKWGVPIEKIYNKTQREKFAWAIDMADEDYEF

HL-60 [8] = assay: Cell cycle arrest in human HL60 cells assessed as accumulation at G2/M phase at 15 uM incubated for 24 hrs by flow cytometry (reference value: 19.62 +/- 0.96%); format: functional
HL-60 [9] = assay: Cell cycle arrest in human HL60 cells assessed as accumulation at G2/M phase at 25 uM incubated for 24 hrs by flow cytometry (reference value: 19.62 +/- 0.96%); format: functional
HL-60 [10] = assay: Cell cycle arrest in human HL60 cells assessed as accumulation at G1 phase at 25 uM incubated for 48 hrs by flow cytometry (reference value: 38.29 +/- 0.22%); format: functional
HL-60 [11] = assay: Cell cycle arrest in human HL60 cells assessed as accumulation at G2/M phase at 15 uM incubated for 48 hrs by flow cytometry (reference value: 16.42 +/- 1.03%); format: functional
Nucleic Acid [12] = assay: Binding affinity to calf thymus DNA increase in DNA viscosity at 12 to 60 uM by viscosimetric titration assay; format: nucleic-acid assay; settings: Bos taurus
Method in brief: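 Relative viscosity of ctDNA (3.11 × 10^-8 M) with compound at 12–60 × 10^-6 M was measured by automated microviscometry in a 1.6 mm capillary at 25 °C, in 10 mM Tris, pH 7.4. Solution density was also measured.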

Nucleic Acid [13] = assay: Binding affinity to calf thymus DNA assessed as melting temperature at 12.4 uM by thermal denaturation study; format: nucleic-acid assay; settings: Bos taurus
HL-60 [14] = assay: Cell cycle arrest in human HL60 cells assessed as accumulation at S phase at 15 uM incubated for 24 hrs by flow cytometry (reference value: 44.41 +/- 0.77%); format: functional
HL-60 [15] = assay: Cell cycle arrest in human HL60 cells assessed as accumulation at G2/M phase at 5 uM incubated for 48 hrs by flow cytometry (reference value: 16.42 +/- 1.03%); format: functional
HL-60 [16] = assay: Cell cycle arrest in human HL60 cells assessed as accumulation at S phase at 25 uM incubated for 24 hrs by flow cytometry (reference value: 44.41 +/- 0.77%); format: functional
HL-60 [17] = assay: Cell cycle arrest in human HL60 cells assessed as accumulation at S phase at 15 uM incubated for 48 hrs by flow cytometry (reference value: 45.29 +/- 1.23%); format: functional
HL-60 [18] = assay: Cell cycle arrest in human HL60 cells assessed as accumulation at S phase at 25 uM incubated for 72 hrs by flow cytometry (reference value: 40.30 +/- 3.15%); format: functional
HL-60 [19] = assay: Induction of caspase-3 activation in human HL60 cells at 5 to 25 uM incubated for 24 to 72 hrs by FACS assay; format: functional, cell-based
Method in brief: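 HL-60 cells (RPMI with 10% heat-inactivated FCS, 37 °C, 5% CO2) were seeded in dishes and treated 24, 48 or 72 h. Cells were fixed and permeabilized 20 min on ice, then stained 30 min at RT with FITC anti-active caspase-3 antibody. Read-out was the percentage of positive cells by flow cytometry. Mean ± SD of at least three independent experiments; ANOVA with Tukey.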

HL-60 [20] = assay: Induction of apoptosis in human HL60 cells at 5 to 25 uM incubated for 72 hrs by AnnexinV/propidium iodide staining method; format: functional, cell-based
Method in brief: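 HL-60 cells (1.5 × 10^5) were treated at 5–25 µM for 24, 48 or 72 h and harvested. They were stained with Annexin V-FITC for 10 min in HEPES/CaCl2/NaCl binding buffer, washed, briefly stained with PI (1 mg/mL) and analysed by flow cytometry for apoptosis and necrosis. Mean ± SD, n ≥ 3.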

HL-60 [21] = assay: Cell cycle arrest in human HL60 cells assessed as accumulation at S phase at 5 uM incubated for 24 hrs by flow cytometry (reference value: 44.41 +/- 0.77%); format: functional

CCCCCCNC(=N)Nc1ccc2cc3ccc(NC(=N)NCCCCCC)cc3nc2c1.Cl.Cl.O
Activity (HL-60 [1]): 73.7% | Activity (Nucleic Acid [2]): inactive | Activity (HL-60 [3]): 16.37% | Activity (HL-60 [4]): 23.84% | Activity (HL-60 [5]): 57.54% | Activity (HL-60 [6]): 73.59% | Activity [7]: Active | Activity (HL-60 [8]): 11.65% | Activity (HL-60 [9]): 10.37% | Activity (HL-60 [10]): 65.72% | Activity (HL-60 [11]): 8.11% | Activity (Nucleic Acid [12]): Active | Tm (Nucleic Acid [13]): 89 °C | Activity (HL-60 [14]): 46.58% | Activity (HL-60 [15]): 11.36% | Activity (HL-60 [16]): 38.11% | Activity (HL-60 [17]): 27.52% | Activity (HL-60 [18]): 22.5% | Activity (HL-60 [19]): Active | Activity (HL-60 [20]): Active | Activity (HL-60 [21]): 47.31%

CCNC(=N)Nc1ccc2cc3ccc(NC(=N)NCC)cc3nc2c1.Cl.Cl.O
Activity (HL-60 [1]): 71.7% | Activity (Nucleic Acid [2]): Active | Activity (HL-60 [3]): inactive | Activity (HL-60 [4]): inactive | Activity (HL-60 [5]): 79.32% | Activity (HL-60 [6]): inactive | Activity [7]: Active | Activity (HL-60 [8]): inactive | Activity (HL-60 [9]): inactive | Activity (HL-60 [10]): inactive | Activity (HL-60 [11]): inactive | Activity (Nucleic Acid [12]): Active | Tm (Nucleic Acid [13]): 84 °C | Activity (HL-60 [14]): inactive | Activity (HL-60 [15]): inactive | Activity (HL-60 [16]): inactive | Activity (HL-60 [17]): inactive | Activity (HL-60 [18]): inactive | Activity (HL-60 [19]): inactive | Activity (HL-60 [20]): inactive | Activity (HL-60 [21]): inactive

Reference: ChEMBL document CHEMBL2169850, “3,6-bis(3-alkylguanidino)acridines as DNA-intercalating antitumor agents” (Eur J Med Chem, 2012)
